Compound activity: PubChem BioAssay, The Scripps Research Institute Molecular Screening Center
Shown are actives, neighbours in structure and some others; about 2.7% of the full set was active somewhere.
OX1R antag-1 – blocks the human orexin 1 receptor | inhibition, % at 5 µM | O43613 | 330,000 compounds, 0.43% hits | CHO/OX1R cells, Fluo-8 calcium fluorescence, orexin A;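 active = inhibition above its plate's threshold, mean inhibition of all tested compounds on the plate plus 3 SD, cut at about 37% in these data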;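 note: 0% = orexin A challenge wells and 100% = SB-334867-A antagonist wells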
Target sequence (O43613 whole entry, looked up): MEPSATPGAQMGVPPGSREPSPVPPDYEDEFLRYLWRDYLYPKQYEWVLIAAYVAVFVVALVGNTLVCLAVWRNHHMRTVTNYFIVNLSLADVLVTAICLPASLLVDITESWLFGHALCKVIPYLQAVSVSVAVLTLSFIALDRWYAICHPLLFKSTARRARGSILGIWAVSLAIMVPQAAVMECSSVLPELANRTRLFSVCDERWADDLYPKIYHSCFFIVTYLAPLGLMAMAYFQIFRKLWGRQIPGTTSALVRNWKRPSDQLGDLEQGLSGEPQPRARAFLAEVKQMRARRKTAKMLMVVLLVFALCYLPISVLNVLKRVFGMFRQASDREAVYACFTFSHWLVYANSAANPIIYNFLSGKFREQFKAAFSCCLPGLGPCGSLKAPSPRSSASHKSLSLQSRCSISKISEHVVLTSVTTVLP
OX1R antag-2 – blocks the human orexin 1 receptor | OX1R-expressing cells, FRET antagonist read-out | inhibition, % at 6.6 µM | 330,000 compounds, 1.8% hits | AID 485270; in the data active = inhibition mostly above about 38%, no sharp cut-off; inactive = mostly below about 40%;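 note: 0% = agonist challenge alone and 100% = reference antagonist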
V1R ag counter – V1a receptor agonism, counter-screen for OXTR agonists | P37288 | CHO-V1R cells, Fluo-8 calcium fluorescence, agonist mode; 0% DMSO, 100% 3 nM vasopressin | activation, % at 3 µM | 320,000 compounds, 0.25% hits;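 active = activation above the mean activation of all tested compounds plus 3 SD, per screening run, cut at about 20% in these data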;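 note: signal is peak over basal fluorescence ratio across a 100 second FLIPR read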
OXTR potentiator – potentiators of human oxytocin receptor. P30559. CHO-OTR cells, Fluo-8 calcium fluorescence, potentiator mode; 0% = oxytocin EC15, 100% = EC100. activation, % at 3 µM. 320,000 compounds, 0.061% hits. AID 2445;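 active = activation above that plate's cutoff, the mean activation of tested compounds plus 3 SD, cut at about 6.6% in these data, passing the limit was not always enough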;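 note: 100% uses oxytocin at 75 nM as the full agonist control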
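test system = CHO-OTR cells, human receptor | compound = single-point 3.0 µM | schedule = 6 min compound pre-incubation at room temperature, 100 s kinetic read | signal = Fluo-8 no-wash calcium dye fluorescence, excitation 470-495 nm, emission 515-575 nm | repeats = single well per compound, singlicate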
CHO parental Ca – counter-screen: ATP calcium response change in parental CHO cells. inhibition, % at 5.6 µM. parental CHO-K1, ATP-induced calcium, Fluo-8 fluorescence. 330,000 compounds, 0.63% hits;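 active = inhibition above that plate's mean sample inhibition plus 3 SD, cut at about 26% in these data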;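 note: 0% = ATP-challenged DMSO wells and 100% = DMSO wells without ATP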
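Material: Parental CHO cells | Reagent: ATP | Compound dosing: Single nominal dose of 5.6 µM per compound | Detection: Intracellular calcium via Fluo-8 no-wash fluorescent dye | Read-out: % inhibition of ATP-induced calcium mobilization | Benchmarks: Low control ATP plus DMSO, high control DMSO only | Replicates: Singlicate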
OXTR agonist – activates the human oxytocin receptor. P30559. CHO-OTR cells, Fluo-8 calcium fluorescence; normalized: DMSO 0%, oxytocin 100%. activation, % at 3 µM. 320,000 compounds, 0.32% hits. AID 2435;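 active = activation above the mean of all tested compounds plus 3 SD, cutoff set per screening run, cut at about 20% in these data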;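 note: peak over basal fluorescence ratio from a 100 s FLIPR kinetic read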
Numbers without * were called inactive.

SMILES	OX1R antag-1	OX1R antag-2	V1R ag counter	OXTR potentiator	CHO parental Ca	OXTR agonist
COc1cc(NC(=O)CSCC(=O)Nc2cc(OC)cc(OC)c2)cc(OC)c1	1	63*	0	-11	-7	2
CC(C)(C)NC(=O)C(c1ccccc1)N(C(=O)CNC(=O)c1cccs1)c1cccnc1 (stereo unspecified)	-13	21	0	-9	-6	0
O=C(Nc1nc(-c2ccc(S(=O)(=O)N3CCOCC3)cc2)cs1)c1ccccc1	0	16	5	-16	-3	10
CCOc1ccc(CCNC(=O)COC(=O)c2cccc(S(=O)(=O)N3CCCC3)c2)cc1OCC	-20	12	-1	-2	-22	0
COc1cc(/C=C2\SC(=S)N(C(Cc3ccccc3)C(=O)O)C2=O)ccc1O (stereo unspecified)	27	26	30*	-8	20	28*
O=C(Nc1ccccc1-c1nnc(SCc2ccc(Cl)cc2)o1)c1ccccc1	-14	10	1	-6	-10	0
CN(C)CCCN1C(=O)c2cccc3c(Br)ccc(c23)C1=O	-27	64*	1	2	-13	0
CC(=O)Nc1ccc(Nc2cc(N3CCOCC3)c3nonc3c2[N+](=O)[O-])cc1	-9	32	0	-1	-9	0
CC(=O)c1sc(N/N=C\c2ccccc2O)nc1C	-7	51*	4	-11	5	3
Cc1ccc(C(C(=O)NC2CCCC2)N(C(=O)Cc2cccs2)c2ccc(C)c(C)c2)o1 (stereo unspecified)	13	53*	3	-6	40*	-2
c1ccc(-c2cnc(-c3ccccc3)nn2)cc1	10	26	0	-9	-6	-1
O=C1/C(=C/c2ccccc2)Nc2ccccc21	50*	10	42*	-9	36*	46*
Cc1ccc(S(=O)(=O)N2CCN(C(=O)CN3C(=O)c4ccc([N+](=O)[O-])cc4C3=O)CC2)c(C)c1	-4	31	5	-9	-9	3
O=C(CCCN1C(=O)/C(=C/c2ccc(F)cc2)SC1=S)NC1CCS(=O)(=O)C1 (stereo unspecified)	-6	18	17	-7	82*	8
COc1cccc(C(=O)Nc2ccc3nc(N4CCN(c5ncccn5)CC4)cc(C)c3c2)c1OC	1	59*	-1	-6	-3	-1
NS(=O)(=O)c1ccc(CCNC(=O)CNC(=O)c2ccc(Br)o2)cc1	15	6	1	-4	-5	0
O=C(O)c1[nH]c2ccc(Cl)cc2c1CC(=O)N1CCN(c2ccccc2)CC1	12	19	-1	-8	44*	0
COc1ccc(NC(=O)CSc2ccccc2)c([N+](=O)[O-])c1	-35	9	-1	-13	-10	-3
O=C(NCC1COCCO1)c1ccc2nc(Cc3cccc(Cl)c3)oc2c1 (stereo unspecified)	12	24	3	-11	14	1
Nc1nnc(SCC(=O)NNC(=O)c2ccc([N+](=O)[O-])cc2)s1	1	36*	1	2	-2	1
O=C(Nc1cccc(-c2nc3ccccc3o2)c1)c1cccnc1	-17	65*	1	-14	-17	0
Cc1ccc(S(=O)(=O)N2CCOC2CNC(=O)C(=O)NCCN2CCOCC2)cc1 (stereo unspecified)	-7	17	-1	-4	4	0
Cc1cc(O)c(N)c(C)c1Cl	-22	54*	1	-6	-14	1
Cc1ccc(O)c(-c2cc(-c3cccc(Br)c3)n[nH]2)c1	24	12	-1	-5	54*	-1
CCc1cc(-c2[nH]ncc2-c2ccc([N+](=O)[O-])cc2)c(O)cc1OC	-10	17	0	2	60*	2
CN1CCN(C(=O)/C=C/c2ccc([N+](=O)[O-])cc2)CC1	-7	61*	2	2	-10	1
COc1ccc(NC(=O)n2ncc3c(C)cccc32)cc1OC	-29	35*	0	-8	-21	-1
Cc1cc(C)c(C(=O)Cn2cnc3cc([N+](=O)[O-])ccc3c2=O)cc1C	-6	24	-1	-2	-13	-1
CCN(C(=O)CN1C(=O)S/C(=C\c2cccc(OC)c2)C1=O)C1CCS(=O)(=O)C1 (stereo unspecified)	-25	35	1	-4	-22	1
Cc1cccc(N2CCN(C(=O)CSCc3c(C)noc3C)CC2)c1C	18	30	5	-9	46*	16
